The record followed here is ChEMBL document CHEMBL4190282, “The Conjugated Double Bond of Coniferyl Aldehyde Is Essential for Heat Shock Factor 1 Mediated Cytotoprotection” (J Nat Prod, 2017).

Experiment [1] relates to L132. Kind of experiment: Cytoprotective activity against paclitaxel-induced caspase3 cleavage in human L-132 cells at 3 uM pretreated for 1 hr followed by paclitaxel addition measured after 24 hrs by immunoblotting analysis. The format is functional, cell-based. Summed up: (§1)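 Human embryonic lung L132 cells in RPMI with 10% FBS. 1 h pretreatment at 3 μM, then 0.5 μM paclitaxel or 20 μM cisplatin for 24 h, or 10 Gy 137Cs γ-rays (3.81 Gy/min) for 48 h. Cleaved PARP and caspase-3 immunoblotted (ECL); bands normalized to loading control, fold-change vs negative control, ≥3 independent experiments.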
(In western blotting, separated proteins are transferred to a membrane and probed.)

A further experiment has as its system MEF. Kind of experiment: Cytoprotective activity against paclitaxel-induced PARP cleavage in HSF1 deficient MEF at 3 uM pretreated for 1 hr followed by paclitaxel addition measured after 24 hrs by immunoblotting analysis. In kind it is functional, cell-based. As to conditions: Mus musculus. Summed up:
(§2)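 HSF1+/+ or HSF1−/− MEFs in DMEM with heat-inactivated 10% FBS, nonessential amino acids, glutamine, HEPES, 37 °C, 5% CO2. 1 h pretreatment at 3 μM, then 0.5 μM paclitaxel or 20 μM cisplatin for 24 h, or 10 Gy 137Cs γ-rays (3.81 Gy/min) for 48 h. Cleaved PARP and caspase-3 immunoblotted; bands normalized to loading control, fold-change vs negative control, ≥3 independent experiments.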

The target in experiment [2] is T1, Heat shock factor protein 1 (Homo sapiens) (UniProt Q00613).
T1 sequence (whole entry): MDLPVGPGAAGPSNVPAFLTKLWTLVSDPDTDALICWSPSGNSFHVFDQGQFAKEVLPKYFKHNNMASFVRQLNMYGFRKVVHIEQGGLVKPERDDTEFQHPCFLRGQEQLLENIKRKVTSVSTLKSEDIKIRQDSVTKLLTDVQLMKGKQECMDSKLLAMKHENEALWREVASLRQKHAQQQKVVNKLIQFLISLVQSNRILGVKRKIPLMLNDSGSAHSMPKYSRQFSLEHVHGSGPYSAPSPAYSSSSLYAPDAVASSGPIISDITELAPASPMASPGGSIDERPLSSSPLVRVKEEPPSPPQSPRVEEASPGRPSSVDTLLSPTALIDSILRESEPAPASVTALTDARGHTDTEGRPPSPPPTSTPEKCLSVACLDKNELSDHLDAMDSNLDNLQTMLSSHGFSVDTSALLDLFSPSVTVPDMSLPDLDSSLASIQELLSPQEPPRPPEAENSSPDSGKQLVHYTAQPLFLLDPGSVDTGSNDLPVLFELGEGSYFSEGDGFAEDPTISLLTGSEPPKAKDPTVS
Description: Activation of HSF1 in human L132 cells assessed as increase in HSP25 mRNA expression at 3 uM after 12 hrs by RT-PCR analysis. In kind it is cell-based. Summed up: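 L132 human lung fibroblasts treated 12 h at 3 μM; hsp27 and hsp70 mRNA measured by RT-PCR under the same conditions as immunoblotting. Celastrol 1 μM positive control.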

Experiment [3] concerns the target T1, Heat shock factor protein 1 (Homo sapiens). Kind of experiment: Activation of HSF1 in human L132 cells assessed as increase in HSP70 protein levels at 3 uM after 12 hrs by immunoblotting analysis. In kind it is cell-based. In outline:
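L132 cells treated at 3 μM for 12 h, or at various doses for 12 h, or at 3 μM over a time course. Lysates resolved by SDS-PAGE, blotted to nitrocellulose, milk-blocked, primary antibodies 18 h at 4 °C, ECL detection. HSP27, HSP70 and Ser326-phospho-HSF1 bands normalized to loading control; ≥3 independent experiments; celastrol 1 μM positive control.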

Experiment [4] has as its system L132. Kind of experiment: Cytoprotective activity against IR-induced caspase3 cleavage in human L-132 cells at 3 uM pretreated for 1 hr followed by 10 Gy irradiation measured after 48 hrs by immunoblotting analysis. In kind it is functional, cell-based. Summed up:
as §1

In experiment [5] the target is T2, Heat shock factor protein 1 (Mus musculus) (UniProt P38532).
T2 sequence (whole entry): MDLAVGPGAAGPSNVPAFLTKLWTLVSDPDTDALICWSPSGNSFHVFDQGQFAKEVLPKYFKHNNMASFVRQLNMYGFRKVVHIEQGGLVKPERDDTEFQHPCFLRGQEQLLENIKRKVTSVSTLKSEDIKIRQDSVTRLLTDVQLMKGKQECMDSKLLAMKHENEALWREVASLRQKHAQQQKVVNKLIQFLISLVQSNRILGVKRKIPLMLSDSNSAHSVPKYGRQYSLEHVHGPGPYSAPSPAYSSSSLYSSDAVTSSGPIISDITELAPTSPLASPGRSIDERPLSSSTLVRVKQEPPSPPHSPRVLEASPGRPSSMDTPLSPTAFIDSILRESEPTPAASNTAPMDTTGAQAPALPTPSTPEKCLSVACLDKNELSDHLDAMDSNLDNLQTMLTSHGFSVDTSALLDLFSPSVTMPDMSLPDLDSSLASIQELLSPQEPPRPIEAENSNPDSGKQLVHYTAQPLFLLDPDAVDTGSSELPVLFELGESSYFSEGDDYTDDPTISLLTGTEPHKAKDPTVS
Description: Activation of HSF1 in MEF assessed as protection against IR-induced PARP cleavage at 3 uM pretreated for 1 hr followed by 10 Gy irradiation measured after 48 hrs by immunoblotting analysis. In kind it is cell-based. Summed up:
as §2

Experiment [6] addresses T2, Heat shock factor protein 1 (Mus musculus). Kind of experiment: Activation of HSF1 in MEF assessed as protection against IR-induced caspase3 cleavage at 3 uM pretreated for 1 hr followed by 10 Gy irradiation measured after 48 hrs by immunoblotting analysis. The format is cell-based. In outline:
as §2

The subject of experiment [7] is Mus musculus. Kind of experiment: Protection against IR-induced mortality in ICR mouse assessed as increase in mean survival days at 5 to 10 mg/kg, ip administered once before and three times after 7 Gy irradiation measured daily for 30 days. The format is functional, organism-based. In outline: (§3)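 Female ICR mice (5–6 weeks, 25–30 g) given 7 Gy whole-body IR; dosed ip at 5 or 10 mg/kg once before and three times after IR, DMSO stock diluted in modified PBS. Survival days and radiation sickness signs checked twice daily; 10 mice per group.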

The subject of experiment [8] is Mus musculus. Kind of experiment: Protection against IR-induced reduction of food and water intake in ICR mouse at 5 to 10 mg/kg, ip administered once before and three times after 7 Gy irradiation measured daily for 30 days. The format is functional, organism-based. Summed up:
as §3

The subject of experiment [9] is Mus musculus. Kind of experiment: Protection against IR-induced lethargy in ICR mouse at 5 to 10 mg/kg, ip administered once before and three times after 7 Gy irradiation measured daily for 30 days. In kind it is functional, organism-based. Summed up: as §3
Experiment [10] has as its system Mus musculus. Description: Protection against IR-induced bone marrow damage in ICR mouse at 10 mg/kg, ip administered once before and three times after 4.5 Gy irradiation measured after 9 days by hematoxylin and eosin staining based assay. In kind it is functional, organism-based. In outline:
(§4)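 Female ICR mice (5–6 weeks) given 4.5 Gy whole-body IR, dosed ip at 10 mg/kg once before and three times after IR; 5 per group, sacrificed day 9. BM cellularity from H&E (hematopoietic cells per 200×200 μm area); peripheral WBC, lymphocytes, neutrophils; Ki67 IHC counted in five fields per femur; relative spleen weight vs control. Means ± SD, Student's t test.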

Experiment [11] relates to Mus musculus. Kind of experiment: Protection against IR-induced reduction in circulating WBCs in ICR mouse at 10 mg/kg, ip administered once before and three times after 4.5 Gy irradiation measured after 9 days. In kind it is functional, organism-based. Summed up:
as §4

The subject of experiment [12] is Mus musculus. Description: Protection against IR-induced reduction of spleen weight in ICR mouse at 10 mg/kg, ip administered once before and three times after irradiation measured after 9 days. In kind it is functional, organism-based. In outline: as §4

Activity calls are given as the source filed them. The calls are words filed in the database; no cut-off is given here.

Turning to `COc1cc(/C=C/C=O)ccc1O` [CONIFERYL ALDEHYDE], the outcome (in the experiment on L132 [1]; in experiment [2]; in [3]; in the experiment on L132 [4]; in [5]; in [6]) was Active. Moreover, the outcome with Mus musculus [7], in the experiment on Mus musculus [8], in the experiment on Mus musculus [9], with Mus musculus [10], in the experiment with Mus musculus [11] and in the experiment on Mus musculus [12] was Active. Further, the outcome in the experiment with MEF was inactive.
Consider `COc1cc(/C=C/CO)ccc1O` [CONIFERYL ALCOHOL], for which the result (in the experiment with L132 [1]; in experiment [2]; in [3]; in the experiment with L132 [4]; in [5]; in experiment [6]) was Active. Also, the outcome in the experiment with Mus musculus [7], in the experiment on Mus musculus [8], with Mus musculus [9], in the experiment with Mus musculus [10], in the experiment on Mus musculus [11] and in the experiment with Mus musculus [12] was Active. For the same compound, the outcome in the experiment with MEF was inactive.
